Source: ChEMBL document CHEMBL4350976, “Sequence modification of heptapeptide selected by phage display as homing device for HT-29 colon cancer cells to improve the anti-tumour activity of drug delivery systems” (Eur J Med Chem, 2019)
Where a SMILES comes first, the peptide text is derived from it. The star is where a group is joined. X1 = COc1cccc2c1C(=O)c1c(O)c3c(c(O)c1C2=O)C[C@@](O)(/C(C)=N/OCC(=O)*)C[C@@H]3O[C@H]1C[C@H](N)[C@H](O)[C@H](C)O1

Assays:
[1] = system: PANC-1; experiment: Potency index, ratio of compound IC50 to Daunomycin IC50 for human PANC1 cells preincubated for 24 hrs under serum free condition followed by compound washout and further incubation for 48 hrs in presence of serum by MTT assay; assay type: functional
[2] = Retention time of the compound using 0.1% TFA in water and 0.1% TFA in acetonitrile-water (80:20 v/v) as eluents by RP-HPLC analysis; assay type: physicochemical
How it was run: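 Analytical RP-HPLC. Eluent A was 0.1% TFA in water and eluent B was 0.1% TFA in acetonitrile-water (80:20, v/v). Gradient: 0% B held to 5 min, then to 90% B at 50 min. Flow 1 mL/min, detection at 220 nm. The column was a Phenomenex Aeris Peptide XB-C18 (250×4.6 mm, 3.6 μm) or a Nucleosil C18 (5 μm, 100 Å, 250×4.6 mm), depending on the conjugate series.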

[3] = system: OVCAR-3; experiment: Potency index, ratio of compound IC50 to Daunomycin IC50 for human OVCAR3 cells preincubated for 24 hrs under serum free condition followed by compound washout and further incubation for 48 hrs in presence of serum by MTT assay; assay type: functional
[4] = system: MRC5; experiment: Cytostatic activity against human MRC5 cells preincubated for 24 hrs under serum free condition followed by compound washout and further incubation for 48 hrs in presence of serum by MTT assay; assay type: ADME, cell-based
How it was run: (§1)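 Cells were grown at 37 °C in 5% CO2 in medium with 10% heat-inactivated FBS (20% for OVCAR-3) plus penicillin/streptomycin. The medium was RPMI-1640 for most lines, DMEM for U-87 MG and MRC-5, and IMDM for PE/CA-PJ lines. Seeding was 3×10^3–10×10^3 cells per well. Cells had 24 h compound exposure, a wash, and 48 h further culture. Read-out was MTT, normalized to untreated cells and fitted by nonlinear regression for IC50.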

[5] = system: PANC-1; experiment: Cytostatic activity against human PANC1 cells preincubated for 24 hrs under serum free condition followed by compound washout and further incubation for 48 hrs in presence of serum by MTT assay; assay type: functional, cell-based; how it was run: as §1
[6] = system: HepG2; experiment: Cytostatic activity against human HepG2 cells preincubated for 24 hrs under serum free condition followed by compound washout and further incubation for 48 hrs in presence of serum by MTT assay; assay type: functional, cell-based; how it was run: as §1
[7] = Toxicity in SCID mouse xenografted with human HT-29 cells assessed as animal death at 38.3 mg/kg, ip administered thrice in first week and twice in second week (on days 13, 16, 20, 23 and 27) starting from 13 days post inoculation measured upto 30 days post inoculation; assay type: organism-based; details: in vivo
How it was run: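 Female SCID mice (6–8 weeks, 22–27 g) with orthotopic HT-29 colon tumours. Conjugates given i.p. in distilled water for injection at 10 mg/kg Dau content (36.6 or 38.3 mg/kg conjugate) on days 13, 16, 20, 23 and 27, 8 mice/group. Study ended day 30; deaths and body weight recorded against a solvent-treated control group.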

For `COc1cccc2c1C(=O)c1c(O)c3c(c(O)c1C2=O)C[C@@](O)(/C(C)=N/OCC(=O)N[C@@H](CC(C)C)C(=O)N[C@@H](CCCNC(=N)N)C(=O)N[C@@H](CCCNC(=N)N)C(=O)N[C@@H](Cc1ccc(O)cc1)C(=O)N[C@H](C(=O)N[C@@H](Cc1cnc[nH]1)C(=O)N[C@@H](CC(C)C)C(=O)N[C@@H](Cc1ccccc1)C(=O)N[C@@H](Cc1ccc(O)cc1)C(=O)N[C@@H](C)C(=O)N[C@H](C(N)=O)[C@@H](C)O)C(C)C)C[C@@H]3O[C@H]1C[C@H](N)[C@H](O)[C@H](C)O1` (X1-LRRYVHLFYAT-NH2), the “Ratio IC50” value [1] was 57.7, the Retention time [2] was 31.2 to 33.2 min and the “Ratio IC50” value [3] was 24. For the same compound, the IC50 [4] was 52.1 µM, the IC50 [5] was 26.9 µM and the IC50 [6] was 4.7 µM. For the same compound, the Activity [7] was “Non-Toxic”.
